We go through 38 variants from the RNAGym collection of RNA variant scans (doi:10.1038/nmeth.2970).

First the molecules themselves.
B1: NELF-E aptamer (parent)
chain: CCCAACGACUGCCGAGCGAGAUUACGCUUGAGCGCCCCACUGAGGAUGCCCACGGGCGAUUGGGGCACGG

This series covers variants of B1. In words: HiTS-RAP. The following applies: with NELF-E (Drosophila). The method in brief:
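Aptamer DNA templates carrying a T7 promoter and ter site were sequenced on an Illumina GAIIx flowcell, then transcribed in situ by T7 RNA polymerase and halted by GST-Tus (30 minutes, 37°C). Clusters were imaged after 30-minute room-temperature equilibration with NELF-E-mOrange at 0.064 to 1000 nM in HEPES binding buffer, and only the first binding curve was used. Intensities were normalised to sequencing intensity and averaged per sequence. Kd came from weighted Hill fits, keeping fits with variance below 1,000,000.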
Take CCCAACGACUGCCGAGCGAGAUUGCGCUUGAGCGCCCCACUGUGGAUGCCCACGGGCGAUUGGGGCACGG: the Kd amounted to 55.4 nM.
Under CCCAACGACUGCCGAGCGAGAUUGCGCUUGAGCGCCCCACUGGGGAUGCCCACGGGCGAUUGGGGCACGG stands 27.9 nM.
The figure for CCCAACGACUGCCGAGCGAGAUUGUGCUUGAGCGCCCCACUGAGGAUGCCCACGGGCGAUUGGGGCACGG is 6.02 nM; for CCCAACGACUGCCGAGCGAGAUUAUGCUGGAGCGCCCCACUGAGGAUGCCCACGGGCGAUUGGGGCACGG it is 6.54 nM.
Under CCCAACGACUGCCGAGCGAGAUUGCGCUUGAGCGCCCCACUGAGGAUGCCUACGGGCGAUUGGGGCACGG stands 8.86 nM.
On to CCCAACGACUGCCGAGCGAGAUUAGGCUGGAGCGCCCCACUGAGGAUGCCCACGGGCGAUUGGGGCACGG, for which the Kd is 6.18 nM.
Under CCCAACGACUGCCGAGCGAGAUUGCGCUUGAUCGCCCCACUGAGGAUGCCCACGGGCGAUUGGGGCACGG stands 6.57 nM; under CCCAACGACUGCCGAGCGAGAUUGCGCUUGAACGCCCCACUGAGGAUGCCCACGGGCGAUUGGGGCACGG, 5.64 nM.
The figure for CCCAACGACUGCCGAGCGAGAUUGCGCUUGAGCGCCCCACUGAGGAUGCCCACGGGCGAUUGGGUCACGG is 6 nM; for CCCAACGACUGCCGAGCGAGAUUGCGCUUGAGCGCCCCACUGAGGAUGCCCACGGGCGAUUGGGACACGG it is 5.2 nM; for CCCAACGACUGCCGAGCGAGAUUGCGCUUGAGCGUCCCACUGAGGAUGCCCACGGGCGAUUGGGGCACGG it is 9.45 nM.
Under CCCAACGACUGCCGAGCGAGAUUGCGCUUGAGCGCCCCACUGAGGAUGCCCACGGGCGAUUGGAGCACGG stands 7.13 nM.
For CCCAACGACUGCCGAGCGAGAUUGCGCUUGAGCGCCCCACUGAGGAUGCCCACGGGCGAUUGGUGCACGG, the Kd stood at 6.61 nM.
Under CCCAACGACUGCCGAGCGAGAUUGCGCUUGAGCGCCCCACUGAGGAUGCCCACGGGCGAUUGGCGCACGG stands 5.75 nM; under CCCAACGACUGCCGAGCGAGAUUGCGCUUGAGCGCCCCACUGAGGAUGCCCACGGGUGAUUGGGGCACGG, 6.3 nM.
Under CCCAACGACUGCCGAGCGAGAUUGCGCUUGAGCGCCCCACUGAAGAUGCCCACGGGCGAUUGGGGCACGG stands 18.5 nM; under CCCAACGACUGCCGAGCGAGAUUGCGCUUGAGCGCCCCACUAAGGAUGCCCACGGGCGAUUGGGGCACGG, 56 nM; under CCCAACGACUGCCGAGCGAGAUUGCGCUUGAGCACCCCACUGAGGAUGCCCACGGGCGAUUGGGGCACGG, 8.56 nM.
The figure for CCCAACGACUGCCGAGCGAGAUUGCGCUUGAGCGCCCCACUGAGUAUGCCCACGGGCGAUUGGGGCACGG is 6.64 nM; for CCCAACGACUGCCGAGCGAGAUUGCGCUUGAGCGCCCCACUGAGGAUGCCCACGAGCGAUUGGGGCACGG it is 11.1 nM.
As for CCCAACGACUGCCGAGCGAGAUUGCGCUUGAGCGCCCCACUGAGGAUGCUCACGGGCGAUUGGGGCACGG, the Kd is 9.69 nM.
Under CCCAACGACUGCCGAGCGAGAUUGCGCUUGAGCGCCCCACUGAGGAUGCCCACUGGCGAUUGGGGCACGG stands 7.49 nM.
Under CCCAACGACUGCCGAGCGAGAUUGCGCUUGAGCGCCCCACUGAGGAUGCCCACAGGCGAUUGGGGCACGG stands 11.9 nM; under CCCAACGACUGCCGAGCGAGAUUAGGCUUGAGCGCCCCACGGAGGAUGCCCACGGGCGAUUGGGGCACGG, 6.42 nM.
The figure for CCCAACGACUGCCGAGCGAGAUUGCGCUUGAGCGCCCCACUGAGGAUGUCCACGGGCGAUUGGGGCACGG is 13.4 nM; for CCCAACGACUGCCGAGCGAGAUUGCGCUUGAGCGCCCCACUGAGGAUGCCCAUGGGCGAUUGGGGCACGG it is 4.2 nM; for CCCAACGACUGCCGAGCGAGAUUGCGCUUGAGCGCCCCACUGAGGAUGCCCAGGGGCGAUUGGGGCACGG it is 7.46 nM.
On to CCCAACGACUGCCGAGCGAGAUUUCGCUUGAGCGCCCCACGGAGGAUGCCCACGGGCGAUUGGGGCACGG, for which the Kd turned out to be 6.61 nM.
Regarding CCCAACGACUGCCGAGCGAGAUUGCGCUUGAGCGCCCCACUGAGGAUGCCCGCGGGCGAUUGGGGCACGG, the Kd was found to be 5.14 nM.
The figure for CCCAACGACUGCCGAGCGAGAUUGCGCUUGAGCGCCCCACUGAGGAUGCCCUCGGGCGAUUGGGGCACGG is 14.2 nM; for CCCAACGACUGCCGAGCGAGAUUGCGUUUGAGCGCCCCACUGAGGAUGCCCACGGGCGAUUGGGGCACGG it is 6.16 nM.
Take CCCAACGACUGCCGAGCGAGAUUUCGCUGGAGCGCCCCACUGAGGAUGCCCACGGGCGAUUGGGGCACGG: the Kd is 6.22 nM.
Under CCCAACGACUGCCGAGCGAGAUUGCGCUUGAGCGCCCCACUGAGGAUGCCCACGGGCGGUUGGGGCACGG stands 36.5 nM; under CCCAACGACUGCCGAGCGAGAUUGCGCUUGAGCGCCCCAGUGAGGAUGCCCACGGGCGAUUGGGGCACGG, 6.34 nM; under CCCAACGACUGCCGAGCGAGAUUGCGCUUGAGGGCCCCACUGAGGAUGCCCACGGGCGAUUGGGGCACGG, 8.38 nM.
As for CCCAACGACUGCCGAGCGAGAUUGCGCUUGAGUGCCCCACUGAGGAUGCCCACGGGCGAUUGGGGCACGG, the Kd worked out at 5.71 nM.
Under CCCAACGACUGCCGAGCGAGAUUGCGCUUGAGCGCCCCACUGAGGAUGCCCACGGGCGAUGGGGGCACGG stands 9.98 nM.
Consider CCCAACGACUGCCGAGCGAGAUUGCGCUUGAGCGCCCCACUGAGGAUGCCCACGGGCGAUCGGGGCACGG, for which the Kd turned out to be 76.4 nM.
